The values that follow come from ChEMBL document CHEMBL1156490, “TLR9 agonist acts by different mechanisms synergizing with bevacizumab in sensitive and cetuximab-resistant colon cancer xenografts” (2007).

The source made the active and inactive calls. The rule behind the calls is not given here.

Assay [1] concerns LS174T. Description: Potentiation of bevacizumab-induced antitumor activity against human LS174T tumor xenografted BALB/c mouse at 1 mg/kg, ip three times a week for 4 weeks measured after 8 weeks. Format: functional. Particulars: route intraperitoneal. The method, boiled down:
(§1)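 Athymic nude mice, five weeks old, received s.c. GEO, LS174T or GEO-CR cells (10^7 per mouse) in Matrigel and were randomized at day 7, 10 per group. Dosing was i.p. 1 mg/kg three times weekly plus i.p. bevacizumab 5 mg/kg twice weekly, on days 7–11, 14–18 and 21–25; only the first agent continued on days 28–32. Tumor volume = π/6 × larger × (smaller diameter)². Analysis was by Student's t test.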

The subject of assay [2] is Homo sapiens. The assay can be described thus: Potentiation of bevacizumab-induced antitumor activity against human GEO tumor xenografted BALB/c mouse at 1 mg/kg, ip three times a week for 4 weeks measured after 8 weeks. Format: functional, organism-based. Details: dose 1 mg/kg. In a few lines: as §1
Assay [3] concerns Homo sapiens. The assay can be described thus: Potentiation of bevacizumab-induced inhibition of activated form of pAkt expression in human GEO tumor xenografts in BALB/c mouse at 1 mg/kg, ip three times a week for 4 weeks measured after 8 weeks by ELISA. Details: dose 1 mg/kg. In kind it is functional, organism-based. For orientation: Xenograft models place foreign cells or tissue in a host animal.

Assay [4] has as its system HUVEC. Description: Inhibition of VEGF-stimulated capillary tube formation in HUVEC at 1 uM. Format: functional, cell-based. The settings on record: Homo sapiens. The method, boiled down:
(§2)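 HUVEC (4 × 10^5) in RPMI 1640 were seeded on solidified Matrigel (prepared 30 min at 37°C), with or without 1 μM test agent. Cultures were kept at 37°C and photographed at 0 and 24 h to assess capillary tube and network formation.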

The subject of assay [5] is Homo sapiens. The assay can be described thus: Inhibition of total amount of MAPK and Akt in human GEO tumor xenografts in BALB/c mouse at 1 mg/kg, ip three times a week for 4 weeks measured after 8 weeks by ELISA. Format: functional, organism-based. Also on record: dose 1 mg/kg.
Assay [6] has as its system Homo sapiens. Description: Antitumor activity against human GEO tumor xenografted BALB/c mouse at 1 mg/kg, ip three times a week for 4 weeks measured after 8 weeks. Format: functional, organism-based. Details: dose 1 mg/kg. In a few lines: (§3)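 Athymic nude mice, five weeks old, received s.c. GEO, LS174T or GEO-CR colon cancer cells (10^7 per mouse) in Matrigel. Tumors were detected after 7 days and groups of 10 were randomized. Dosing was i.p. at 1 mg/kg three times per week for 4 weeks. Tumor volume = π/6 × larger diameter × (smaller diameter)². Groups were compared by Student's t test.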

Assay [7] relates to Homo sapiens. Description: Inhibition of mVEGF level in human GEO tumor xenografted in BALB/c mouse at 1 mg/kg, ip three times a week for 4 weeks measured after 8 weeks by ELISA. In kind it is functional, organism-based. Details: dose 1 mg/kg. The method, boiled down:
(§4)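 Serum was taken from killed xenograft-bearing mice and assayed by sandwich ELISA. Plates were coated overnight at 4°C with anti-hVEGF or anti-mVEGF polyclonal antibody (1 μg/ml in PBS, pH 7.5), with avidin–biotinylated HRP detection and absorbance read at 490 nm. Concentrations came from linear regression of recombinant hVEGF or mVEGF standard curves.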

Assay [8] relates to Homo sapiens. Description: Inhibition of activated form of VEGF expression in human GEO tumor xenografts in BALB/c mouse at 1 mg/kg, ip three times a week for 4 weeks measured after 8 weeks by ELISA. In kind it is functional, organism-based. Details: dose 1 mg/kg.
The test system of assay [9] is Homo sapiens. Description: Potentiation of bevacizumab-induced inhibition of hVEGF level in human GEO tumor xenografts in BALB/c mouse at 1 mg/kg, ip three times a week for 4 weeks measured after 8 weeks by ELISA. Format: functional, organism-based. Details: dose 1 mg/kg. In a few lines: as §4
Assay [10] can be described thus: Potentiation of cetuximab-induced cytotoxicity in human MDA468 cells assessed as lysis at 5 uM by ADCC assay. In kind it is functional, MDA-MB-468. The method, boiled down:
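Effector cells were nonadherent PBLs from human PBMCs, preincubated 24 h with or without 5 μM test agent. MDA468 targets were loaded with BATDA, treated with or without cetuximab (10 μg/ml), and mixed with effectors at varying ratios for 2 h at 37°C. Lysis was read by europium fluorescence in the supernatant.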

Assay [11] concerns Homo sapiens. The assay can be described thus: Inhibition of hVEGF level in human GEO tumor xenografts in BALB/c mouse at 1 mg/kg, ip three times a week for 4 weeks measured after 8 weeks by ELISA. Format: functional, organism-based. Also on record: dose 1 mg/kg. The method, boiled down: as §4
Assay [12] deals with HUVEC. The assay can be described thus: Inhibition of VEGF-stimulated network formation in HUVEC at 1 uM. In kind it is functional, cell-based. The settings on record: Homo sapiens. The method, boiled down: as §2
For assay [13], the system named is Homo sapiens. The assay can be described thus: Potentiation of bevacizumab-induced inhibition of mVEGF level in human GEO tumor xenografted in BALB/c mouse at 1 mg/kg, ip three times a week for 4 weeks measured after 8 weeks by ELISA. Also on record: dose 1 mg/kg. In kind it is functional, organism-based. In a few lines:
as §4

The subject of assay [14] is LS174T. The assay can be described thus: Potentiation of bevacizumab-induced antitumor activity against human LS174T tumor xenografted BALB/c mouse assessed as induction of necrosis at 1 mg/kg, ip three times for week for 4 weeks measured after 8 weeks. Format: functional. The settings on record: route intraperitoneal. In a few lines: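 LS174T s.c. xenografts (10^7 cells in Matrigel) in nude mice received the combined i.p. schedule (1 mg/kg three times weekly plus bevacizumab 5 mg/kg twice weekly). Necrosis was judged by pathological and immunohistochemical analysis of formalin-fixed paraffin sections (5 μm).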

Assay [15] can be described thus: Potentiation of bevacizumab-induced antitumor activity in cetuximab-resistant human GEO-CR tumor xenografted BALB/c mouse assessed tumor volume at 1 mg/kg, ip. Format: functional. The settings on record: route intraperitoneal. The method, boiled down:
as §1

Assay [16] relates to LS174T. The assay can be described thus: Antitumor activity against human LS174T tumor xenografted BALB/c mouse assessed as tumor volume at 1 mg/kg, ip three times a week for 4 weeks measured after 8 weeks. Format: functional. Particulars: route intraperitoneal. The method, boiled down:
as §3

In assay [17] the test system is Homo sapiens. Description: Potentiation of bevacizumab-induced inhibition of activated form of VEGF expression in human GEO tumor xenografts in BALB/c mouse at 1 mg/kg, ip three times a week for 4 weeks measured after 8 week by ELISA. Also on record: dose 1 mg/kg. In kind it is functional, organism-based.
For assay [18], the system named is HUVEC. The assay can be described thus: Inhibition of migration in HUVEC at 1 uM by wound healing assay. In kind it is functional, cell-based. Particulars: Homo sapiens.
In assay [19] the test system is Homo sapiens. The assay can be described thus: Inhibition of activated form of pAkt expression in human GEO tumor xenografts in BALB/c mouse at 1 mg/kg, ip three times a week for 4 weeks measured after 8 weeks by ELISA. Also on record: dose 1 mg/kg. In kind it is functional, organism-based.
Assay [20] concerns Homo sapiens. The assay can be described thus: Inhibition of activated form of pMAPK expression in human GEO tumor xenografts in BALB/c mouse at 1 mg/kg, ip three times a week for 4 weeks measured after 8 weeks by ELISA. In kind it is functional, organism-based. Also on record: dose 1 mg/kg.
For assay [21], the system named is HUVEC. The assay can be described thus: Inhibition of adhesion to matrix in HUVEC at 1 uM by cell adhesion assay. In kind it is functional, cell-based. Particulars: Homo sapiens. The method, boiled down: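 Wells were precoated for 1 h with Matrigel (1 mg/ml) or 0.1% BSA in serum-free medium as a negative control. HUVEC (20,000 per well) were then plated in serum-free medium with or without 1 μM test agent, and adherent cells were quantified.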

Assay [22] deals with Homo sapiens. Description: Potentiation of bevacizumab-induced inhibition of activated form of pMAPK expression in human GEO tumor xenografts in BALB/c mouse at 1 mg/kg, ip three times a week for 4 weeks measured after 8 weeks by ELISA. Format: functional, organism-based. Also on record: dose 1 mg/kg.
Assay [23] concerns Homo sapiens. Description: Antitumor activity in cetuximab-resistant human GEO-CR tumor xenografted BALB/c mouse at 1 mg/kg, ip administered 3 times per week for 4 weeks. Format: functional, organism-based. Details: dose 1 mg/kg. In a few lines: as §3

Turning to `Cc1cn([C@H]2C[C@H](OP(O)(=S)OC[C@H]3O[C@@H](n4ccc(N)nc4=O)[C@H](O)[C@@H]3OP(O)(=S)OC[C@H]3O[C@@H](n4cc(C)c(=O)[nH]c4=O)C[C@@H]3OP(O)(=S)OC[C@H]3O[C@@H](n4cnc5c(=O)nc(N)[nH]c54)[C@H](O)[C@@H]3OP(O)(=S)OC[C@H]3O[C@@H](n4cnc5c(N)ncnc54)[C@H](O)[C@@H]3OP(O)(=S)OC[C@H]3O[C@@H](n4ccc(N)nc4=O)[C@H](O)[C@@H]3OP(O)(=S)OC[C@H]3O[C@@H](n4ccc5c(=O)nc(N)[nH]c54)C[C@@H]3OP(O)(=S)OC[C@H]3O[C@@H](n4cc(C)c(=O)[nH]c4=O)C[C@@H]3OP(O)(=S)OC[C@H]3O[C@@H](n4cc(C)c(=O)[nH]c4=O)C[C@@H]3OP(O)(=S)OC[C@H]3O[C@@H](n4ccc(N)nc4=O)[C@H](O)[C@@H]3OP(O)(=S)OC[C@H]3O[C@@H](n4cc(C)c(=O)[nH]c4=O)C[C@@H]3OP(O)(=S)OCC(O)COP(O)(=S)O[C@H]3C[C@H](n4cc(C)c(=O)[nH]c4=O)O[C@@H]3COP(O)(=S)O[C@H]3[C@@H](O)[C@H](n4ccc(=N)[nH]c4=O)O[C@@H]3COP(O)(=S)O[C@H]3C[C@H](n4cc(C)c(=O)[nH]c4=O)O[C@@H]3COP(O)(=S)O[C@H]3C[C@H](n4cc(C)c(=O)[nH]c4=O)O[C@@H]3COP(O)(=S)O[C@H]3C[C@H](n4ccc5c(=O)nc(N)[nH]c54)O[C@@H]3COP(O)(=S)O[C@H]3[C@@H](O)[C@H](n4ccc(N)nc4=O)O[C@@H]3COP(O)(=S)O[C@H]3[C@@H](O)[C@H](n4cnc5c(N)ncnc54)O[C@@H]3COP(O)(=S)O[C@H]3[C@@H](O)[C@H](n4cnc5c(=O)nc(N)[nH]c54)O[C@@H]3COP(O)(=S)O[C@H]3C[C@H](n4cc(C)c(=O)[nH]c4=O)O[C@@H]3COP(O)(=S)O[C@H]3[C@@H](O)[C@H](n4ccc(N)nc4=O)O[C@@H]3COP(O)(=S)O[C@H]3C[C@H](n4cc(C)c(=O)[nH]c4=O)O[C@@H]3CO)[C@@H](CO)O2)c(=O)[nH]c1=O` (stereo partly drawn), the Activity is recorded as 95% in the assay with LS174T [1]; 60% in assay [10]; 90% in the assay with LS174T [14]; 0.15 cm3 in assay [15]; 1.6 cm3 in the assay with LS174T [16]. Besides, the result in the assay on Homo sapiens [2], in the assay with Homo sapiens [3], in the assay on HUVEC [4], in the assay on Homo sapiens [6], in the assay with Homo sapiens [8] and in the assay with Homo sapiens [9] was Active. Further, the result with Homo sapiens [11], in the assay on HUVEC [12], in the assay with Homo sapiens [17], in the assay on HUVEC [18], with Homo sapiens [19] and with Homo sapiens [20] was Active. Besides, the result with HUVEC [21] and with Homo sapiens [22] was Active. The result in the assay on Homo sapiens [5], with Homo sapiens [7], with Homo sapiens [13] and with Homo sapiens [23] was inactive.
